Activity calls are given as the source filed them. The rule behind the calls is not given here.
Key:
[1] = biological target: T1, NAD-dependent protein deacetylase sirtuin-1 (Homo sapiens, UniProt Q96EB6); test: Inhibition of human recombinant SIRT1 using p53 (379 to 382 residues) conjugated to AMC as substrate incubated for 45 mins in presence of NAD+ by fluorescence assay
T1 sequence (Q96EB6 whole entry): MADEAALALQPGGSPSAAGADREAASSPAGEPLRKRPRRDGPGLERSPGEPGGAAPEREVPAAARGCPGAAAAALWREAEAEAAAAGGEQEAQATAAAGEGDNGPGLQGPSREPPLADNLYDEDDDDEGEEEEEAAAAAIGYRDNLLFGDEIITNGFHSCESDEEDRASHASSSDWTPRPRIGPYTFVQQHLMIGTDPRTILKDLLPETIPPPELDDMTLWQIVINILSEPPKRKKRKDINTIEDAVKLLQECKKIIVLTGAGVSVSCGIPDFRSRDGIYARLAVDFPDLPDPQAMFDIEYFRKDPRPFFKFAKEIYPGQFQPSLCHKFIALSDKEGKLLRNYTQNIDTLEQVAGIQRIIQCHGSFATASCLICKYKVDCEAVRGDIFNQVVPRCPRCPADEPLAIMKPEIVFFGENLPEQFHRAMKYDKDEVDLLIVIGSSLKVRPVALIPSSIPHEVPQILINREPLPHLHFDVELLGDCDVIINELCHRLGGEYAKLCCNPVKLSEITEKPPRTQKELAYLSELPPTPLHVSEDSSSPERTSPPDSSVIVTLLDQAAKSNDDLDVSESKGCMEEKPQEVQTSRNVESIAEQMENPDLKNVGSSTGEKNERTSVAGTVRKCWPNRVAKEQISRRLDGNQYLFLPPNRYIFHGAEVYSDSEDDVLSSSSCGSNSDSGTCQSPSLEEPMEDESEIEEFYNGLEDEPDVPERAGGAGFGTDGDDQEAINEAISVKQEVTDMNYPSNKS

[2] = biological target: T2, NAD-dependent protein deacetylase sirtuin-2 (Homo sapiens, UniProt Q8IXJ6); test: Inhibition of human recombinant SIRT2 using p53 (317 to 320 residues) conjugated to AMC as substrate incubated for 45 mins in presence of NAD+ by fluorescence assay
T2 sequence (Q8IXJ6 whole entry): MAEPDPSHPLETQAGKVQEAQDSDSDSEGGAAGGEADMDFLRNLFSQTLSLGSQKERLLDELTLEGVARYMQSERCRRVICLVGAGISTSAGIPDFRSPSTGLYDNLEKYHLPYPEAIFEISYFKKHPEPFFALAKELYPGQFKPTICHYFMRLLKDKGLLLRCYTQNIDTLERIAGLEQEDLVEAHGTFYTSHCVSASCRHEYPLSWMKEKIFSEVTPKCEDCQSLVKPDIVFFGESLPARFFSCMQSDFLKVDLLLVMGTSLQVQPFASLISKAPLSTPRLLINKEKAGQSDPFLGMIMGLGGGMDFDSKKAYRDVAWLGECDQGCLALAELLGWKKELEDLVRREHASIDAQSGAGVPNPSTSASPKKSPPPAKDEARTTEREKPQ

[3] = biological target: T3, NAD-dependent protein deacetylase sirtuin-3, mitochondrial (Homo sapiens, UniProt Q9NTG7); test: Inhibition of human recombinant SIRT3 using p53 (317 to 320 residues) conjugated to AMC as substrate incubated for 45 mins in presence of NAD+ by fluorescence assay
T3 sequence (Q9NTG7 whole entry): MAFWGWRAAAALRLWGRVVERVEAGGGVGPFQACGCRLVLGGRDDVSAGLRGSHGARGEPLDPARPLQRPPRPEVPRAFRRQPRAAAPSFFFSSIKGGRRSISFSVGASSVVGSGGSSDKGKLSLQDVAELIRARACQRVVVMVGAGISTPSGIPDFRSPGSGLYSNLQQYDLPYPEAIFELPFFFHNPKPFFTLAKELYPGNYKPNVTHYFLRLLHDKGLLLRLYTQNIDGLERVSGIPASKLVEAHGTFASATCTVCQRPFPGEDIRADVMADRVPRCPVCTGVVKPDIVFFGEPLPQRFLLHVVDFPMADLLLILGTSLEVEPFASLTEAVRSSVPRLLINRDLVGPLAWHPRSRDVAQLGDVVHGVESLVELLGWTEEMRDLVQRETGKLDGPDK

[4] = biological target: T4, NAD-dependent protein deacetylase sirtuin-2 (Homo sapiens) (UniProt Q8IXJ6); test: Inhibition of SIRT2 in human H103 cells assessed as increase in acetylated alpha tubulin level at 5.83 uM after 72 hrs by Western blot analysis; type: cell-based
T4 sequence (whole entry): T2 sequence (Q8IXJ6 whole entry)
Method in brief: (§1)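 H103 cells were seeded at 5 × 10^5 per well and treated either for 24 h or for 72 h. Lysates were run on SDS-PAGE and blotted to PVDF. Blocking in 5% skimmed milk with primary antibody was done overnight at 4 °C. HRP secondaries were anti-mouse 1:5000 and anti-rabbit 1:1000, 1 h at room temperature, with ECL detection. Acetylated protein was normalized to actin, then to total protein, then to untreated cells. Two independent experiments were run.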

[5] = biological target: T5, NAD-dependent protein deacetylase sirtuin-1 (Homo sapiens) (UniProt Q96EB6); test: Inhibition of SIRT1 in human H103 cells assessed as increase in acetylated p53 level at 5.83 uM after 72 hrs by Western blot analysis; type: cell-based; method in brief: as §1
T5 sequence (whole entry): T1 sequence (Q96EB6 whole entry)

[6] = biological target: T5, NAD-dependent protein deacetylase sirtuin-1 (Homo sapiens); test: Inhibition of SIRT1 in human H103 cells assessed as increase in acetylated p53 level at 32 uM after 24 hrs by Western blot analysis; type: cell-based; method in brief: as §1
[7] = biological target: T6, NAD-dependent protein deacetylase sirtuin-3, mitochondrial (Homo sapiens) (UniProt Q9NTG7); test: Inhibition of SIRT3 in human H103 cells assessed as growth inhibition after 72 hrs by MTT assay; type: cell-based
T6 sequence (whole entry): T3 sequence (Q9NTG7 whole entry)
Method in brief: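 H103 cells (ECACC) were seeded at 5 × 10^3 per well and treated for 72 h with final DMSO below 1%. Viability was read by MTT: 4 h at 37 °C in 5% CO2, formazan dissolved in DMSO, absorbance at 570 nm. Proliferation was expressed as the ratio of treated to control absorbance. Experiments were run in triplicate. GI50 was determined.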

H103 [8] = test: Cell cycle arrest in human H103 cells assessed as accumulation at G1 phase after 24 hrs by RNase/7-AAD staining based flow cytometry analysis (reference value: 38.8 %); type: functional
Method in brief: (§2)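 H103 oral squamous carcinoma cells (ECACC) were seeded at 5 × 10^5 per well, left to adhere overnight and then treated for 24 h. Cells were trypsinized, washed in PBS and fixed in ice-cold 70% ethanol for 30 min at 4 °C. They were stained with RNase plus 7-AAD in staining buffer, and DNA content was read by imaging flow cytometry at 488 nm. G1 = 2N, G2/M = 4N.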

H103 [9] = test: Cell cycle arrest in human H103 cells assessed as accumulation at S phase after 24 hrs by RNase/7-AAD staining based flow cytometry analysis (reference value: 18 %); type: functional; method in brief: as §2
H103 [10] = test: Cell cycle arrest in human H103 cells assessed as accumulation at G2/M phase after 24 hrs by RNase/7-AAD staining based flow cytometry analysis (reference value: 36.5 %); type: functional; method in brief: as §2
H103 [11] = test: Induction of apoptosis in human H103 cells assessed as viable cells after 24 hrs by AnnexinV-FLTC/propidium iodide staining based flow cytometry (reference value: 29.4 %); type: functional
H103 [12] = test: Induction of apoptosis in human H103 cells assessed as early apoptotic cells after 24 hrs by AnnexinV-FLTC/propidium iodide staining based flow cytometry (reference value: 0.01 %); type: functional
H103 [13] = test: Induction of apoptosis in human H103 cells assessed as late apoptotic cells after 24 hrs by AnnexinV-FLTC/propidium iodide staining based flow cytometry (reference value: 1.32 %); type: functional
H103 [14] = test: Induction of apoptosis in human H103 cells assessed as necrotic cells after 24 hrs by AnnexinV-FLTC/propidium iodide staining based flow cytometry (reference value: 7.49 %); type: functional

Row | SMILES | IC50 [1] | IC50 [2] | IC50 [3] | inhibition [4] | inhibition [5] | inhibition [6] | GI50 [7] | Activity (H103 [8]) | Activity (H103 [9]) | Activity (H103 [10]) | Activity (H103 [11]) | Activity (H103 [12]) | Activity (H103 [13]) | Activity (H103 [14])
1 | CCOC(=O)c1ccc2[nH]c(-c3ccc(C(F)(F)F)cc3)nc2c1 | > 50 µM | > 50 µM | > 50 µM |  |  |  |  |  |  |  |  |  |  | 
2 | CCOC(=O)c1ccc2[nH]c(-c3ccc4c(c3)OCO4)nc2c1 | 7.7 µM | 5.6 µM | 9.8 µM | Active | inactive | inactive | 5.83 µM | 8.1% | 20.3% | 43.2% | 90.6% | 0.04% | 7.82% | 11.3%
3 | CCOC(=O)c1ccc2[nH]c(-c3ccc(Br)cc3)nc2c1 | > 50 µM | 45.8 µM | > 50 µM |  |  |  |  |  |  |  |  |  |  | 

Continued, in another order:

Row | IC50 [1] | IC50 [2] | IC50 [3] | inhibition [4] | inhibition [5] | inhibition [6] | GI50 [7] | SMILES | Activity (H103 [8]) | Activity (H103 [9]) | Activity (H103 [10]) | Activity (H103 [11]) | Activity (H103 [12]) | Activity (H103 [13]) | Activity (H103 [14])
4 | > 50 µM | > 50 µM | > 50 µM |  |  |  |  | CCOC(=O)c1ccc2[nH]c(-c3ccc(OC(F)(F)F)cc3)nc2c1 |  |  |  |  |  |  | 
5 | 33.6 µM | 30.5 µM |  |  |  |  |  | CCOC(=O)c1ccc2[nH]c(-c3ccc(Cl)cc3)nc2c1 |  |  |  |  |  |  | 
